Measurements from different studies.
Protocols differ between the studies behind these lines.
Target: Serine/threonine-protein kinase pim-2 (PIM2, Homo sapiens, UniProt Q9P1W9)

Compound	read-out	action	technique	concentration	endpoint	value
Cc1ccc(NC(=O)c2ccnc(C(F)(F)F)c2)cc1-c1cc(OCCO)nc(N2CCOCC2)c1	binding			1 µM	remaining binding	82%
CC#CC(=O)N1CCC[C@H]1c1nc(-c2ccc(C(=O)Nc3ccccn3)cc2)c2c(N)nccn12	enzyme activity	inhibitor		1 µM	inhibition	0%
N#Cc1ccc(NC(=O)Nc2ccccc2)cc1	cell-free assay		competition with immobilised ligand	25 µM	remaining binding	100%
COc1ccc2oc(-c3ccc4nc(N)oc4c3)c/c(=N\c3ccccc3NC(=O)CCN)c2c1	binding			1 µM	remaining binding	103%
C#Cc1cnc(Nc2ccnc(CO)c2)nc1Nc1ccccc1S(C)(=O)=NC#N (stereo not shown)	cell-free assay			1 µM	remaining signal	100%
C1=C/COCc2cc(ccc2OCCN2CCCC2)Nc2nccc(n2)-c2cccc(c2)COC/1	binding			0.1 µM	remaining binding	100%
C#Cc1cc(-c2cc(Nc3nc(N[C@@H](C)c4ccc(F)cn4)ncc3Cl)n[nH]2)ccc1C=O	enzyme activity	inhibitor		0.2 µM	inhibition	2.74%
CN1CCN(C(=O)c2ccc(NC(=O)Nc3ccc(N(C)c4ccnc(Nc5ccc(CS(C)(=O)=O)cc5)n4)cc3)cc2)CC1	binding			1 µM	remaining binding	100%
CCCCC(=O)Nc1ccc(-c2ccc3ncn(CCC)c(=O)c3c2)cn1	binding		competition with immobilised ligand	0.5 µM	remaining binding	100%
C=CC(=O)N1CCC[C@@H](n2nc(-c3ccc(Oc4ccccc4)cc3)c3c(N)ncnc32)C1	enzyme activity	inhibitor		1 µM	inhibition	3%
